Experimental data reported in PubChem BioAssay.
Inconclusive results are not listed.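 How the source made its calls, unless noted: active means inhibition over a set limit, the all-compound mean plus 3 SD, in both replicate runs; inconclusive means over that limit in just one replicate run; inactive means at or under that limit in both runs.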

Experiments:
[1] = OD615 S. cerevisiae growth inhibition, permissive medium, pilot counter-assay, permissive growth control for S. cerevisiae lifespan shortening project (AID 705;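 active means growth inhibition above 25% in both replicates, a cutoff set 3 SD above the mean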); settings: OD615, 24 h, at 10 µM, stronger effect = higher value
Method in brief: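 System: S. cerevisiae with engineered DeaD lifespan system. Medium: SC raffinose/galactose permissive medium. Doses: single compound dose of 10 µM, 0.25% DMSO final. Schedule: 24 h exposure, 30 °C. Measured by: OD615 turbidity read. Read-out: growth inhibition.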

[2] = Restrictive medium S. cerevisiae growth inhibition, OD615, pilot screen of yeast lifespan reduction project, restrictive growth control (AID 706;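 active means growth inhibition above a set limit, 3 SD over mean compound inhibition, in both replicates, cut at about 43% in these data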;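 further: modified DeaD lifespan yeast strain shifted to restrictive glucose medium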); settings: OD615, 48 h, at 10 µM, stronger effect = higher value
Method in brief: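 Assay system – genetically modified Saccharomyces cerevisiae, DeaD replicative lifespan assay strain · Medium – CSMM-D glucose medium · Doses – 10 µM compound, 0.25% DMSO · Times – 4 h pre-incubation, 48 h exposure at 30 °C · Signal – optical density at 615 nm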

[3] = viability gain of MRP-1-high H69AR cells under doxorubicin, pilot screen, MRP-1 activator project, CellTiter-Glo, duplicate (AID 807;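 active means viability increase at or above a cutoff of the median across tested compounds plus 3 SD, cut at about 8.5% in these data, passing the limit was not always enough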;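 further: compound pretreatment 18-22 h then 72 h combined with doxorubicin; 0% = doxorubicin alone and 100% = vehicle without doxorubicin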); settings: H69AR viability with doxorubicin, CellTiter-Glo luminescence; at 10 µM; stronger effect = higher value
[4] = growth suppression of beta-catenin knockout HCT116, pilot screen, human colon tumor cells (AID 823;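 active means cell viability at or below a set limit in both duplicate runs, the limit being the all-compound median minus 4 SD, cut at about 23% in these data, passing the limit was not always enough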;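 further: 0% = wells killed by 20 µM Hyamine and 100% = untreated DMSO cell wells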); settings: CellTiter-Glo, 60 h, at 10 µM, stronger effect = lower value
[5] = growth suppression of PTEN-deleted HCT116, pilot screen, cell-based, HCT116 clonal line, CellTiter-Glo (AID 824;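 active means viability at or below 27.92% in each of two runs, the all-compound median minus 4 SD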;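 further: 0% = 20 µM Hyamine control and 100% = vehicle cell control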); settings: 60 h, at 10 µM, stronger effect = lower value
[6] = inhibitors of the yeast RAM network, pilot screen, dse1pr::URA3 reporter, 5-FOA selection (AID 869);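 further: 0% = DMSO wells with no growth and 100% = 10 µM 1-NA-PP1 with full growth; RAM network block rescues cells from 5-FOA so hits raise OD615 growth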; settings: S. cerevisiae dse1pr::URA3 5-FOA growth, OD615, 2 d; at 10 µM; stronger effect = higher value; strain carries analog-sensitive mutant Cbk1 kinase
[7] = RAM signaling pathway blockade in yeast – S. cerevisiae, Pdr1DBD-CYC8 efflux-inhibited sensitized strain, primary screen (AID 1298;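 active means RAM network inhibition above 8.4% in each of two replicates, 3 SD over the compound average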;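 further: 0% = DMSO untreated cells without growth and 100% = 10 µM 1-NA-PP1 full growth; higher means more yeast growth rescued from 5-FOA killing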); settings: S. cerevisiae cbk1-as DSE1-URA3 strain, 5-FOA growth OD615, 2 d; at 50 µM; stronger effect = higher value

Cc1noc(C)c1CSCC(=O)OCC(=O)NC1CCCCC1
inactive: growth inhibition [1] -9% | growth inhibition [2] 2.07% | viability increase [3] 0.39% | viability [4] 97.1% | viability [5] 99.3% | inhibition [6] 0.26% | RAM network inhibition [7] 2.57%

COc1cc(/C=N/n2cnnc2)ccc1OCCOc1ccccc1
inactive: growth inhibition [1] 0.295% | growth inhibition [2] 1.02% | viability increase [3] -3.68% | viability [4] 104% | viability [5] 91.8% | inhibition [6] 3.07% | RAM network inhibition [7] 5.62%

Nc1c(C(=O)NCc2ccccc2)nnn1Cc1ccc(F)cc1
inactive: growth inhibition [1] -1.67% | growth inhibition [2] -11.5% | viability increase [3] -0.8% | viability [4] 98.6% | viability [5] 92.1% | inhibition [6] 1.8% | RAM network inhibition [7] 3.21%

CC(=O)c1cccc(NC(=O)C2CCCN2S(=O)(=O)c2cccc3cccnc23)c1 (stereo unspecified)
inactive: growth inhibition [1] -1.04% | growth inhibition [2] 3.5% | viability increase [3] -5.23% | viability [4] 74.4% | viability [5] 82.7% | inhibition [6] 1.09% | RAM network inhibition [7] 6.23%

O=C(NCCN1CCOCC1)c1ccc2c(c1)N(Cc1ccc(F)cc1)C(=O)CS2
inactive: growth inhibition [1] -16.1% | growth inhibition [2] -8.1% | viability increase [3] 3.02% | viability [4] 92.5% | viability [5] 88.9% | inhibition [6] 0.08% | RAM network inhibition [7] 0.11%

O=C(NCCc1ccccc1)c1ccc(Br)o1
inactive: growth inhibition [1] -7.62% | growth inhibition [2] 1.48% | viability increase [3] 0.4% | viability [4] 104% | viability [5] 103% | inhibition [6] 0.77% | RAM network inhibition [7] 1.44%

COc1ccccc1N1CCN(C(=O)CCc2ccc(S(=O)(=O)NC(C)C)cc2)CC1
inactive: growth inhibition [1] -12.7% | growth inhibition [2] -19.8% | viability increase [3] -2.97% | viability [4] 97.6% | viability [5] 102% | inhibition [6] 0.85% | RAM network inhibition [7] 4.61%

CCSc1nc2c(cnn2-c2ccc(C)c(C)c2)c(=O)[nH]1
inactive: growth inhibition [1] -2.47% | growth inhibition [2] -2.05% | viability increase [3] -1% | viability [4] 98.8% | viability [5] 94.2% | inhibition [6] 1.42% | RAM network inhibition [7] 7.85%

Cc1csc2nc(CNC(=O)C3CCCCC3)cn12
inactive: growth inhibition [1] -16.4% | growth inhibition [2] -13.2% | viability increase [3] -3.04% | viability [4] 105% | viability [5] 97.2% | inhibition [6] 0.93% | RAM network inhibition [7] 0.53%

Fc1ccccc1COc1cccc(/C=N/n2cnnc2)c1
inactive: growth inhibition [1] 2.62% | growth inhibition [2] 11.6% | viability increase [3] 0.12% | viability [4] 96.2% | viability [5] 84.9% | inhibition [6] 0.35% | RAM network inhibition [7] 0.15%

Cc1onc(-c2c(F)cccc2Cl)c1C(=O)OCC(=O)Nc1c(C)n(C)n(-c2ccccc2)c1=O
inactive: growth inhibition [1] -3.96% | growth inhibition [2] -1.53% | viability increase [3] -0.55% | viability [4] 87.4% | viability [5] 90.3% | inhibition [6] 0.92% | RAM network inhibition [7] 1.78%

Cc1c(/C=N/n2cnnc2)c2ccccc2n1C
inactive: growth inhibition [1] -2.21% | growth inhibition [2] 11.6% | viability increase [3] -1.49% | viability [4] 98.7% | viability [5] 95.3% | inhibition [6] -0.13% | RAM network inhibition [7] 4.77%

CCC1CCCCN1C(=O)CSc1nc2c(cnn2-c2ccc(C)cc2)c(=O)[nH]1 (stereo unspecified)
inactive: growth inhibition [1] -3.04% | growth inhibition [2] -5.33% | viability increase [3] -3.73% | viability [4] 97.2% | viability [5] 87.1% | inhibition [6] 1.71% | RAM network inhibition [7] 6.97%

COc1ccc(CCC(C(O)C(F)(F)F)S(=O)c2ccccc2)cc1 (stereo unspecified)
inactive: growth inhibition [1] -4.67% | growth inhibition [2] -15.5% | viability increase [3] -0.87% | viability [4] 95.4% | viability [5] 101% | inhibition [6] 0.54% | RAM network inhibition [7] 7.13%

COc1cc(C(=O)Nc2ccc(S(=O)(=O)Nc3onc(C)c3C)cc2)cc(OC)c1OC
inactive: growth inhibition [1] -5.13% | growth inhibition [2] -14.8% | viability increase [3] 0.55% | viability [4] 104% | viability [5] 105% | inhibition [6] 0.945% | RAM network inhibition [7] 4%

Cc1c(N=Cc2ccco2)c(=O)n(-c2ccccc2)n1C
inactive: growth inhibition [1] -11.1% | growth inhibition [2] -8.96% | viability increase [3] -1.15% | viability [4] 93.8% | viability [5] 96.7% | inhibition [6] 1.39% | RAM network inhibition [7] 0.89%

CC1(C)Oc2ccc3ccc(=O)oc3c2-c2cnoc21
inactive: growth inhibition [1] 0.81% | growth inhibition [2] 5.33% | viability increase [3] -0.4% | viability [4] 104% | viability [5] 96.3% | inhibition [6] 1.08% | RAM network inhibition [7] 4.79%

N#CCCCSc1nnc(-c2ccc(Cl)cc2)n1-c1ccccc1
inactive: growth inhibition [1] -4.58% | growth inhibition [2] 9.62% | viability increase [3] -3.58% | viability [4] 83% | viability [5] 93% | inhibition [6] 1.34% | RAM network inhibition [7] 4.2%

CC(NC(=O)c1ccc2c(c1)OCO2)C1CCCO1 (stereo unspecified)
inactive: growth inhibition [1] -3.77% | growth inhibition [2] 7.33% | viability increase [3] -0.15% | viability [4] 96.8% | viability [5] 94.5% | inhibition [6] 1.44% | RAM network inhibition [7] -0.53%

CCc1ccccc1N1CC23C=CC(O2)C(C(=O)OC)C3C1=O (stereo unspecified)
inactive: growth inhibition [1] -17.5% | growth inhibition [2] -18.8% | viability increase [3] -0.91% | viability [4] 92.7% | viability [5] 99% | inhibition [6] 0.9% | RAM network inhibition [7] 5.27%

COc1ccc(Cc2nnc(Nc3ccc(C)cc3C)[nH]c2=O)cc1
inactive: growth inhibition [1] -10.4% | growth inhibition [2] -12.6% | viability increase [3] -1.16% | viability [4] 91.2% | viability [5] 94.2% | inhibition [6] 1.08% | RAM network inhibition [7] 7.16%

CCOC(=O)c1ccccc1N1C(=O)CSC1=S
inactive: growth inhibition [1] -22.3% | growth inhibition [2] -19.6% | viability increase [3] -4.62% | viability [4] 96% | viability [5] 91.1% | inhibition [6] 1.11% | RAM network inhibition [7] 0.73%

COc1cc(NC(=O)C2CCCN2C(=O)C2CCC(C)CC2)cc(OC)c1OC (stereo unspecified)
inactive: growth inhibition [1] -6.57% | growth inhibition [2] -3.52% | viability increase [3] -1.44% | viability [4] 96.3% | viability [5] 93.2% | inhibition [6] 2.65% | RAM network inhibition [7] 1.46%

CC1CC(C)CN(C(=O)c2cn(C)c3ccc(S(=O)(=O)N(C)C)cc3c2=O)C1 (stereo unspecified)
inactive: growth inhibition [1] -4.13% | growth inhibition [2] 14.5% | viability increase [3] -0.59% | viability [4] 114% | viability [5] 104% | inhibition [6] 2.47% | RAM network inhibition [7] 2.05%

CCOC(=O)C1CCN(C(c2cccs2)c2sc3nc(C)nn3c2O)CC1 (stereo unspecified)
inactive: growth inhibition [1] -2.81% | growth inhibition [2] -7.96% | viability increase [3] -0.58% | viability [4] 105% | viability [5] 99.3% | inhibition [6] 0.905% | RAM network inhibition [7] 3.86%

C=CCSc1nc2c(c(=O)[nH]1)C(C(C)C)C(C#N)=C(N)O2 (stereo unspecified)
inactive: growth inhibition [1] 0.845% | growth inhibition [2] 1.47% | viability increase [3] -2.3% | viability [4] 101% | viability [5] 101% | inhibition [6] 1.75% | RAM network inhibition [7] 1.88%

Cc1noc(C(=O)Nc2c(C)nn(Cc3ccccc3)c2C)c1Cl
inactive: growth inhibition [1] -7.73% | growth inhibition [2] 7.98% | viability increase [3] 0.04% | viability [4] 93.1% | viability [5] 88.7% | inhibition [6] 2.25% | RAM network inhibition [7] 3.63%

O=C(O)c1ccc(NC(=O)C2C3CCC(C3)C2C(=O)O)cc1 (stereo unspecified)
inactive: growth inhibition [1] 7% | growth inhibition [2] -0.915% | viability increase [3] -0.12% | viability [4] 101% | viability [5] 98.8% | inhibition [6] 0.345% | RAM network inhibition [7] 0.46%

O=C(CSc1nnc(Cn2c(=O)sc3ccccc32)n1-c1ccccc1)NCc1ccco1
inactive: growth inhibition [1] -3.11% | growth inhibition [2] -1.47% | viability increase [3] -4.7% | viability [4] 99.5% | viability [5] 98.1% | inhibition [6] 1.22% | RAM network inhibition [7] 6%

CC(=O)Nc1ccc(S(=O)(=O)N2CCN(c3ccc(C)c(Cl)c3)CC2)cc1
inactive: growth inhibition [1] -14.6% | growth inhibition [2] 6.34% | viability increase [3] 0.47% | viability [4] 98.3% | viability [5] 85.4% | inhibition [6] 1.71% | RAM network inhibition [7] 1.14%

CCCCS(=O)CC(COc1ccc(Cl)cc1)OC(=O)c1ccccc1 (stereo unspecified)
inactive: growth inhibition [1] -11.8% | growth inhibition [2] -9.18% | viability increase [3] 3.23% | viability [4] 76.1% | viability [5] 86.2% | inhibition [6] 0.42% | RAM network inhibition [7] 5.86%

CCc1ccccc1NC(=O)c1cc2sccc2n1C
inactive: growth inhibition [1] -8.19% | growth inhibition [2] 0.86% | viability increase [3] 1.11% | viability [4] 90.4% | viability [5] 80.3% | inhibition [6] 0.28% | RAM network inhibition [7] 4.98%

CC(=O)c1cccc(NC2c3ccccc3C(=O)N2Cc2ccc3c(c2)OCO3)c1 (stereo unspecified)
inactive: growth inhibition [1] -2.94% | growth inhibition [2] 7.7% | viability increase [3] -2.61% | viability [4] 92.7% | viability [5] 79.6% | inhibition [6] 2.9% | RAM network inhibition [7] 2.2%
